Drawing on ChEMBL document CHEMBL1134465, “Synthesis and evaluation of pteroic acid-conjugated nitroheterocyclic phosphoramidates as folate receptor-targeted alkylating agents” (J Med Chem, 2001), this text covers IC50 for three compounds.

Molecules are shown by their SMILES.

Assay [1] is described as follows: In vitro growth inhibition of human breast adrenocarcinoma cell line, MDA-231 with over expressed folate receptors. In kind it is functional. Conditions: MDA-MB-231. In short, it runs like this: (§1)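 Cells were seeded and grown 24 h at 37 °C in McCoy's 5A medium with 10% heat-inactivated FBS, penicillin 100 U/mL and streptomycin 100 μg/mL. Drug from DMSO stock was added in the same medium, with final DMSO <1%. Five serial 10-fold dilutions were tested, top final concentration 100 μg/mL.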

For another assay, the system named is HT-29. As to the kind of experiment: In vitro growth inhibition of human tumor cell line, HT-29. In kind it is functional, cell-based. In short, it runs like this:
as §1

The test system of assay [2] is A498. As to the kind of experiment: In vitro growth inhibition of human kidney carcinoma cell line, A498 with low levels of folate receptors. It counts as functional, cell-based. The method, boiled down:
as §1

Another assay has as its system PC-3. The assay is described as follows: In vitro growth inhibition of human tumor cell line, PC3. It counts as functional, cell-based. The method, boiled down: as §1
Another assay has as its system UMUC3. As to the kind of experiment: In vitro growth inhibition of human tumor cell line, UMUC3. In kind it is functional, cell-based. The method, boiled down: as §1
Another assay deals with MIA PaCa-2. The assay is described as follows: In vitro growth inhibition of human tumor cell line, PACA2. In kind it is functional, cell-based. In short, it runs like this:
as §1

Assay [3] deals with A549. As to the kind of experiment: In vitro growth inhibition of human lung carcinoma cell line, A549 with low levels of folate receptors. It counts as functional, cell-based. The method, boiled down:
as §1

Assay [4] in a line: In vitro growth inhibition of human ovarian carcinoma cell line, IGROV with over expressed folate receptors. In kind it is functional. In short, it runs like this: as §1
Assay [5] is described as follows: In vitro growth inhibition of human ovarian carcinoma cell line, IGROV with over expressed folate receptors in folate deficient medium. It counts as functional. The method, boiled down:
(§2)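 Cells were incubated with drug for 72 h in folate-deficient medium. Drug from DMSO stock was added with final DMSO <1%. Five serial 10-fold dilutions were tested, top final concentration 100 μg/mL. Viable cells were estimated by MTT and IC50 was derived.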

For assay [6], the system named is A549. As to the kind of experiment: In vitro growth inhibition of human lung carcinoma cell line, A549 with low levels of folate receptors in folate deficient medium. In kind it is functional, cell-based. The method, boiled down: as §2
Assay [7] in a line: In vitro growth inhibition of human breast adrenocarcinoma cell line, MDA-231 with over-expressed folate receptors in folate deficient medium. Conditions: MDA-MB-231. It counts as functional. In short, it runs like this:
as §2

Assay [8] is described as follows: In vitro growth inhibition of human breast adrenocarcinoma cell line, MDA-231 with over-expressed folate receptors. It counts as functional. To be noted: MDA-MB-231. In short, it runs like this: as §1
Assay [9] deals with A498. As to the kind of experiment: In vitro growth inhibition of human kidney carcinoma cell line, A498 with low levels of folate receptors in folate deficient medium. In kind it is functional, cell-based. The method, boiled down:
as §2

Usually IC50 stands for the concentration needed to halve the response being measured. Regarding `NC(CCCCNP(=O)(OCc1ccc([N+](=O)[O-])o1)N(CCCl)CCCl)C(=O)O` (stereo unspecified), the half-inhibitory concentration (IC50) was 16 µM in assay [1]; 20 µM with HT-29; 26 µM in the assay with A498 [2]; 21 µM in the assay on PC-3; 0.62 µM with UMUC3; 2.4 µM in the assay on MIA PaCa-2. Also, the IC50 with A549 [3] came out at 41 µM.
For the compound `CCCNP(=O)(OCc1ccc([N+](=O)[O-])o1)N(CCCl)CCCl` (stereo unspecified), the IC50 was 1.9 µM in assay [1]; 17 µM in the assay on HT-29; 1.4 µM with A498 [2]; 2.3 µM in the assay with PC-3; 0.72 µM in the assay with UMUC3; 0.45 µM in the assay with MIA PaCa-2. For the same compound, the IC50 in the assay on A549 [3] was 1.9 µM.
As for `Nc1nc(O)c2nc(CNc3ccc(C(=O)NC(CCCCNP(=O)(OCc4ccc([N+](=O)[O-])o4)N(CCBr)CCBr)C(=O)O)cc3)cnc2n1` (stereo unspecified), the IC50 in assay [4] was found to be 0.83 µM; in the assay with HT-29, 0.3 µM; in the assay on A498 [2] it was 11 µM; in the assay with PC-3, 11 µM; in assay [5], 0.57 µM; with UMUC3, 5.2 µM. Besides, the IC50 worked out at 23 µM with A549 [6]; 16 µM with MIA PaCa-2; 11 µM with A549 [3]; 3.6 µM in [7]; 8 µM in assay [8]; 19 µM in the assay on A498 [9].
